CCR6 antagonist – antagonists of human CCR6 receptor | CHO-K1 CCR6 PathHunter beta-arrestin, luminescence, CCL20-stimulated | AID 493098 | actives 0.49% (n = 340,000) | P51684 | inhibition, % at 20 µM;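 active = compounds whose inhibition of the agonist-driven luminescence signal at 20 µM reaches about 50%, limit read from the data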;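 also: cells stimulated with CCL20 at 14 nM final; plate controls were DMSO with CCL20 for no effect and DMSO without agonist for full effect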
Target sequence (P51684 whole entry, looked up): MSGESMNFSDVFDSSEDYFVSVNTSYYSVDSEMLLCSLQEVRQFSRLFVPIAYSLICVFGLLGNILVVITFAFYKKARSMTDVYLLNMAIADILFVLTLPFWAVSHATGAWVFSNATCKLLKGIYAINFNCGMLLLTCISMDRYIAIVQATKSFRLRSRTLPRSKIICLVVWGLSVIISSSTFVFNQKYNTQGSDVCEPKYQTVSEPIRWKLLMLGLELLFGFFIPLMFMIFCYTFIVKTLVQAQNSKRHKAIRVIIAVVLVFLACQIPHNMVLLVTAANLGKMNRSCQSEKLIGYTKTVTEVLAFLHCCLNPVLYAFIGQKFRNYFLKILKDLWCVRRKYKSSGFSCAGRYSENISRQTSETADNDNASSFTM
EBI2 block – blocks human EBI2 receptor beta-arrestin signaling; P32249; EBI2 beta-arrestin recruitment, luminescence, 7a,25-OHC stimulated; inhibition, % at 5 µM; actives 0.81% (n = 360,000); AID 651636; in the data active = inhibition above about 38%;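 also: enzyme fragment complementation signal reports receptor beta-arrestin coupling in cells; 0% = agonist plus DMSO wells and 100% = wells without agonist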
CXCR6 inh – inhibitors of human CXCR6 receptor | O00574 | CHO-K1 PathHunter CXCR6 beta-arrestin, luminescence | inhibition, % at 20 µM | actives 0.36% (n = 360,000); in the data active = inhibition above about 34%, passing the limit was not always enough;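 also: antagonist mode with CXCL16 agonist at 10 nM final; 0% = 10 nM CXCL16 with DMSO and 100% = unstimulated wells without agonist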
APJ ag – agonists of human APJ apelin receptor. AID 2520. P35414. activation, % at 20 µM. actives 0.11% (n = 330,000). CHO-K1 APJ PathHunter beta-arrestin, luminescence; 0% DMSO wells, 100% apelin;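 active = activation more than six SD over the plate average, tested at 20 µM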;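 also: 0% = DMSO alone and 100% = apelin-13 at 10 nM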
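Assay system: CHO-K1 cells stably expressing ProLink-tagged human APJ and arrestin–beta-gal acceptor. Compound dosing: 20 µM single point, 1% DMSO. Times: 16-18 h seeding, 90 min dark compound exposure, 60 min detection. Detection: beta-gal luminescence. Evaluation: APJ–arrestin association signal. Controls: negative DMSO alone, positive Apelin-13 at 10 nM.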
APJ antag – blocks the human apelin receptor APJ | P35414 | CHO-K1 APJ beta-arrestin complementation, luminescence | inhibition, % at 20 µM | actives 0.32% (n = 330,000) | AID 2521;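 active = inhibition above about 40% at 20 µM, limit read from the data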;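 also: cells challenged with 10 nM apelin-13 agonist together with compound; plate controls were apelin-13 plus DMSO wells for no effect and DMSO wells lacking apelin-13 for full effect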
Numbers without * were called inactive; · = not tested or not shown. In the library only some 1.5% were active in any assay of this set; here they are far more common.

SMILES	CCR6 antagonist	EBI2 block	CXCR6 inh	APJ ag	APJ antag
Clc1cccc(CN2CCCCCC2)c1Cl	2	-5	-13	-3	5
N#CC(=C1C=C(Br)C(=NO)C=C1Cl)c1cccc2ccccc12	·	10	40*	·	·
O=C(N/N=C\c1cc(Br)ccc1O)c1ccc(S(=O)(=O)N2CCCCC2)cc1	15	58*	-3	0	-12
Cc1ccc(S(=O)(=O)N(C)c2ccc(OCC(=O)NCC3(N(C)C)CCCCC3)cc2)cc1	9	-1	10	-6	23
C/C(=N\NS(=O)(=O)c1ccccc1)c1ccc2c(c1)OCO2	28	-5	-8	-3	-18
CCOC(=O)c1cc(-c2ccc(F)cc2)nc2c1c(=O)[nH]c(=O)n2Cc1ccccc1	-6	2	-4	0	9
CC(C)(C)c1cnnn1-c1ccc(C(=O)CCl)cc1	65*	8	12	-4	20
O=[N+]([O-])/C=C/c1c(OCc2ccccc2)ccc2ccccc12	·	6	36*	2	5
O=C(C[C@H]1C[C@H](C(=O)N2CCCCC2)[C@@]2(CCc3ccccc3)c3[nH]c4ccc(Cl)cc4c3CCN2C1=O)NCCC1=CCCCC1	13	2	-2	·	·
C[C@H](CO)N1C[C@H](C)[C@@H](CN(C)C(=O)Oc2ccccc2)OCc2cn(nn2)CCCC1=O	·	-3	0	·	·
CCOC(=O)CS(=O)(=O)c1nc(-c2ccc(F)cc2)cc(C(F)(F)F)n1	52*	60*	67*	-1	35
CC(NC(=O)/C(C#N)=C/c1ccc(Cl)c([N+](=O)[O-])c1)c1ccccc1 (stereo unspecified)	93*	·	·	9	9
CN1CCCC(OC(=O)c2cc(Cl)ccc2Cl)C1 (stereo unspecified)	-10	5	-5	-2	-2
O=C(c1ccccn1)N(Cc1ccco1)C1(C(=O)Nc2ccc(Br)cc2)CCCCC1	·	11	0	·	·
CCS(=O)(=O)N1CCN(C(=O)c2ccc3nc(C)c(N(C)C(=O)CCc4ccccc4)n3c2)CC1	·	-4	0	·	·
COc1cc(OC)cc(-c2nc3ccccc3c(=O)n2OC(=O)c2ccc(C)c(C)c2)c1	-11	-18	-7	11*	-17
COc1cc(/C=C2\C(=O)N(c3ccc(NC(C)=O)cc3)N=C2c2ccccc2)ccc1O	48	9	46*	-4	40
N#CC(C#N)=NNc1ccc([N+](=O)[O-])cc1	57*	13	43*	-9	26
Cc1cc(NC(=O)CC2CCCC2)n(-c2nc3ccccc3[nH]2)n1	22	5	31	-1	14
COc1ccc(C(C[N+](=O)[O-])C2(c3ccc(OC)c(OC)c3)C(=O)c3ccccc3C2=O)cc1 (stereo unspecified)	59*	-22	29	·	·
C/C=C/C1=CC(=O)C[C@H](c2ccc(Cl)cc2)C1	14	-2	2	-4	-1
S=C(NNc1ccc2ccccc2c1)NC1CCCCC1	54*	45*	21	-8	40
Cc1ccc(C2CC(=O)C(C=NCCN3CCN(C(=S)Nc4ccc(F)cc4)CC3)=C(O)C2)cc1 (stereo unspecified)	1	6	8	-2	-16
COC(CNC(=O)c1cc(C(=O)c2c(-c3c(Cl)cccc3Cl)noc2C)c[nH]1)OC	23	5	71*	3	-6
Cc1cccc(NC(=O)Oc2ccc(Cl)c3cccnc23)c1	·	11	46*	·	·
SMILES	CCR6 antagonist	EBI2 block	CXCR6 inh	APJ ag	APJ antag
CCN(CC)S(=O)(=O)c1ccc2c(c1)C(=NO)c1cc(S(=O)(=O)N(CC)CC)ccc1-2	39	50*	22	-7	18
O=C1NC(=S)SC1=C1CCCCCC1	51*	-2	5	-4	17
COc1ccc(/C=N/NC(=S)NC2CCS(=O)(=O)C2)cc1OC (stereo unspecified)	0	-2	-3	0	-1
Cc1cccc2c1c1ccc3c(c1n2C)C(=O)C=CC3=O	89*	-3	44*	·	·
CC1(C)Cc2c(ccc3ccccc23)/C(=C/C(=O)N2CCCCC2)N1	64*	24	28	-9	16
Cc1cc(C)n(-c2nc(SCC(=O)O)c3c4c(sc3n2)COC(C)(C)C4)n1	10	18	-5	0	-8
O=C(O)c1cccc2c1/C(=N/Nc1ccc([N+](=O)[O-])cc1[N+](=O)[O-])c1ccccc1-2	53*	19	24	-5	15
O=C1C(Cc2ccccc2)Nc2ncnc(N3CCCCC3)c2N1Cc1ccc(Cl)cc1 (stereo unspecified)	51*	-2	28	-15	-9
